# Assay results: ChEMBL document CHEMBL3120083, “Discovery of N-[4-[6-tert-butyl-5-methoxy-8-(6-methoxy-2-oxo-1H-pyridin-3-yl)-3-quinolyl]phenyl]methanesulfonamide (RG7109), a potent inhibitor of the hepatitis C virus NS5B polymerase” (J Med Chem, 2014)
# Tests used:
# Hepatitis C virus [1] = test: Antiviral activity against Hepatitis C virus genotype 1b clinical isolate RO-10 expressing NS5B assessed as inhibition of viral replication after 4 days by luciferase reporter gene assay; format: functional, organism-based, Hepacivirus hominis; conditions: genotype 1b clinical isolate RO-10, 96 h
# [2] = AUC (0 to infinity) in Wistar/Han rat at 30 mg/kg, po of compound as aqueous suspension; format: ADME, organism-based; design: time infinity, dose 30 mg/kg, route oral; conditions: plasma
# [3] = AUC (0 to infinity) in Beagle dog at 3 mg/kg, po of compound as aqueous suspension; format: ADME, organism-based, Canis lupus familiaris; design: time infinity, dose 3 mg/kg, route oral; conditions: plasma
# Hepatitis C virus [4] = test: Antiviral activity against Hepatitis C virus genotype 1a H77 expressing NS5B assessed as inhibition of viral replication after 4 days by luciferase reporter gene assay; format: functional, organism-based, Hepacivirus hominis; conditions: genotype 1a H77, 96 h
# [5] = Clearance in Beagle dog at 1 mg/kg, iv; format: ADME, organism-based, Canis lupus familiaris; design: dose 1 mg/kg, route intravenous; conditions: in vivo
# In short: (§1)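 Single intravenous bolus via tail vein or jugular cannula of dual-cannulated animals, vehicle 2% dimethyl acetamide/20% PEG400/23.4% HPBCD. EDTA blood typically taken at 0.08, 0.25, 0.5, 1, 2, 4, 6, 8 and 24 h from the remaining cannulas. Plasma drug measured by LC/MS/MS following acetonitrile protein precipitation.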
# Hepatitis C virus [6] = test: Antiviral activity against Hepatitis C virus genotype 1b clinical isolate RO-4 expressing NS5B assessed as inhibition of viral replication after 4 days by luciferase reporter gene assay; format: functional, organism-based, Hepacivirus hominis; conditions: genotype 1b clinical isolate RO-4, 96 h
# [7] = Volume of distribution at steady state in Beagle dog at 1 mg/kg, iv; format: ADME, organism-based, Canis lupus familiaris; design: dose 1 mg/kg, route intravenous; conditions: in vivo, read-out: Vdss; in short: as §1
# Hepatitis C virus [8] = test: Antiviral activity against Hepatitis C virus genotype 1a clinical isolate RO-33 expressing NS5B assessed as inhibition of viral replication after 4 days by luciferase reporter gene assay; format: functional, organism-based, Hepacivirus hominis; conditions: genotype 1a clinical isolate RO-33, 96 h
# [9] = Drug uptake in Wistar/Han rat at 30 mg/kg, po of compound as aqueous suspension measured at 8 hrs; format: ADME, organism-based; design: dose 30 mg/kg, route oral; conditions: in vivo, read-out: Drug uptake
# [10] = Ratio of EC50 for Hepatitis C virus genotype 1a H77 to EC50 for Hepatitis C virus genotype 1b Con1; format: functional
# Hepatitis C virus [11] = test: Ratio of EC50 for Hepatitis C virus genotype 1a H77 in presence of human serum to EC50 for Hepatitis C virus genotype 1a H77; format: functional, Hepacivirus hominis
# [12] = Oral bioavailability in Wistar/Han rat at 30 mg/kg of compound as aqueous suspension; format: ADME, organism-based; conditions: in vivo
# Hepatitis C virus [13] = test: Antiviral activity against Hepatitis C virus genotype 1b Con1 expressing NS5B assessed as inhibition of viral replication after 4 days by luciferase reporter gene assay; format: functional, organism-based, Hepacivirus hominis; conditions: isolate Con1, 96 h
# Hepatitis C virus [14] = test: Antiviral activity against Hepatitis C virus genotype 1a clinical isolate RO-38 expressing NS5B assessed as inhibition of viral replication after 4 days by luciferase reporter gene assay; format: functional, organism-based, Hepacivirus hominis; conditions: genotype 1a clinical isolate RO-38, 96 h
# Hepatitis C virus [15] = test: Antiviral activity against Hepatitis C virus genotype 1a clinical isolate RO-35 expressing NS5B assessed as inhibition of viral replication after 4 days by luciferase reporter gene assay; format: functional, organism-based, Hepacivirus hominis; conditions: genotype 1a clinical isolate RO-35, 96 h
# Hepatitis C virus [16] = test: Antiviral activity against Hepatitis C virus genotype 1a clinical isolate RO-41 expressing NS5B assessed as inhibition of viral replication after 4 days by luciferase reporter gene assay; format: functional, organism-based, Hepacivirus hominis; conditions: genotype 1a clinical isolate RO-41, 96 h
# [17] = Half life in Wistar/Han rat at 3 mg/kg, iv; format: ADME, organism-based; design: dose 3 mg/kg, route intravenous; conditions: in vivo; in short: as §1
# [18] = Volume of distribution at steady state in Wistar/Han rat at 3 mg/kg, iv; format: ADME, organism-based; design: dose 3 mg/kg, route intravenous; conditions: in vivo, read-out: Vdss; in short: as §1
# Hepatitis C virus [19] = test: Antiviral activity against Hepatitis C virus genotype 1a H77 infected in human 2209-23 cells after 72 hrs by luciferase reporter gene assay; format: functional, organism-based, Hepacivirus hominis; conditions: genotype 1a H77, 2209-23, 72 h
# Hepatitis C virus [20] = test: Antiviral activity against Hepatitis C virus genotype 1b Con1 infected in human 2209-23 cells after 72 hrs by luciferase reporter gene assay in presence of 40% human serum; format: functional, organism-based, Hepacivirus hominis; conditions: isolate Con1, 2209-23, 72 h
# [21] = Oral bioavailability in Beagle dog at 3 mg/kg of compound as aqueous suspension; format: ADME, organism-based, Canis lupus familiaris; conditions: in vivo
# Hepatitis C virus [22] = test: Antiviral activity against Hepatitis C virus genotype 1a clinical isolate RO-28 expressing NS5B assessed as inhibition of viral replication after 4 days by luciferase reporter gene assay; format: functional, organism-based, Hepacivirus hominis; conditions: genotype 1a clinical isolate RO-28, 96 h
# [23] = Cmax in Beagle dog at 3 mg/kg, po of compound as aqueous suspension; format: ADME, organism-based, Canis lupus familiaris; design: dose 3 mg/kg, route oral; conditions: in vivo
# [24] = Cmax in Wistar/Han rat at 30 mg/kg, po of compound as aqueous suspension; format: ADME, organism-based; design: dose 30 mg/kg, route oral; conditions: in vivo
# [25] = Clearance in Wistar/Han rat at 3 mg/kg, iv; format: ADME, organism-based; design: dose 3 mg/kg, route intravenous; conditions: in vivo; in short: as §1
# Hepatitis C virus [26] = test: Antiviral activity against Hepatitis C virus genotype 1b clinical isolate RO-7 expressing NS5B assessed as inhibition of viral replication after 4 days by luciferase reporter gene assay; format: functional, organism-based, Hepacivirus hominis; conditions: genotype 1b clinical isolate RO-7, 96 h
# [27] = Thermodynamic solubility of the compound; format: physicochemical; conditions: read-out: Therm_solubility
# Hepatitis C virus [28] = test: Antiviral activity against Hepatitis C virus genotype 1b clinical isolate RO-3 expressing NS5B assessed as inhibition of viral replication after 4 days by luciferase reporter gene assay; format: functional, organism-based, Hepacivirus hominis; conditions: genotype 1b clinical isolate RO-3, 96 h
# Hepatitis C virus [29] = test: Antiviral activity against Hepatitis C virus genotype 1b clinical isolate RO-1 expressing NS5B assessed as inhibition of viral replication after 4 days by luciferase reporter gene assay; format: functional, organism-based, Hepacivirus hominis; conditions: genotype 1b clinical isolate RO-1, 96 h
# Hepatitis C virus [30] = test: Antiviral activity against Hepatitis C virus genotype 1b clinical isolate RO-8 expressing NS5B assessed as inhibition of viral replication after 4 days by luciferase reporter gene assay; format: functional, organism-based, Hepacivirus hominis; conditions: genotype 1b clinical isolate RO-8, 96 h
# Hepatitis C virus [31] = test: Antiviral activity against Hepatitis C virus genotype 1b clinical isolate RO-9 expressing NS5B assessed as inhibition of viral replication after 4 days by luciferase reporter gene assay; format: functional, organism-based, Hepacivirus hominis; conditions: genotype 1b clinical isolate RO-9, 96 h
# [32] = Drug uptake in Beagle dog at 3 mg/kg, po of compound as aqueous suspension measured at 8 hrs; format: ADME, organism-based, Canis lupus familiaris; design: dose 3 mg/kg, route oral; conditions: in vivo, read-out: Drug uptake
# Hepatitis C virus [33] = test: Antiviral activity against Hepatitis C virus genotype 1a clinical isolate RO-34 expressing NS5B assessed as inhibition of viral replication after 4 days by luciferase reporter gene assay; format: functional, organism-based, Hepacivirus hominis; conditions: genotype 1a clinical isolate RO-34, 96 h
# Hepatitis C virus [34] = test: Antiviral activity against Hepatitis C virus genotype 1b Con1 infected in human 2209-23 cells after 72 hrs by luciferase reporter gene assay; format: functional, organism-based, Hepacivirus hominis; conditions: isolate Con1, 2209-23, 72 h
# In short: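 Stable GT-1b Con1 subgenomic replicon cell line expressing a renilla luciferase reporter, used as the readout of inhibition. EC50 from luciferase signal, n 2.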
# Hepatitis C virus [35] = test: Ratio of EC50 for Hepatitis C virus genotype 1b Con1 in presence of human serum to EC50 for Hepatitis C virus genotype 1b Con1; format: functional, Hepacivirus hominis, isolate Con1
# Hepatitis C virus [36] = test: Antiviral activity against Hepatitis C virus genotype 1a clinical isolate RO-24 expressing NS5B assessed as inhibition of viral replication after 4 days by luciferase reporter gene assay; format: functional, organism-based, Hepacivirus hominis; conditions: genotype 1a clinical isolate RO-24, 96 h
# Hepatitis C virus [37] = test: Antiviral activity against Hepatitis C virus genotype 1a H77 infected in human 2209-23 cells after 72 hrs by luciferase reporter gene assay in presence of 40% human serum; format: functional, organism-based, Hepacivirus hominis; conditions: genotype 1a H77, 2209-23, 72 h
# Hepatitis C virus [38] = test: Antiviral activity against Hepatitis C virus genotype 1b clinical isolate RO-2 expressing NS5B assessed as inhibition of viral replication after 4 days by luciferase reporter gene assay; format: functional, organism-based, Hepacivirus hominis; conditions: genotype 1b clinical isolate RO-2, 96 h
# [39] = Half life in Beagle dog at 1 mg/kg, iv; format: ADME, organism-based, Canis lupus familiaris; design: dose 1 mg/kg, route intravenous; conditions: in vivo; in short: as §1
# Hepatitis C virus [40] = test: Antiviral activity against Hepatitis C virus genotype 1a clinical isolate RO-18 expressing NS5B assessed as inhibition of viral replication after 4 days by luciferase reporter gene assay; format: functional, organism-based, Hepacivirus hominis; conditions: genotype 1a clinical isolate RO-18, 96 h
structure (smiles),measurement,setting,value
COc1ccc(-c2cc(C(C)(C)C)c(OC)c3cc(N4CC[C@H](CNS(C)(=O)=O)C4)cnc23)c(=O)[nH]1,EC50,Hepatitis C virus [1],1.67 nM
same,AUC(0-inf),[2],37000 ng·h/mL
same,AUC(0-inf),[3],4200 ng·h/mL
same,EC50,Hepatitis C virus [4],0.65 nM
same,clearance,[5],4.4 mL/min/kg
same,EC50,Hepatitis C virus [6],0.8 nM
same,Vd,[7],1.5 L/kg
same,EC50,Hepatitis C virus [8],0.7 nM
same,concentration at 8 h,[9],1790 ng/mL
same,Ratio EC50,[10],1.4
same,Ratio EC50,Hepatitis C virus [11],0.6
same,bioavailability,[12],100%
same,EC50,Hepatitis C virus [13],1.2 nM
same,EC50,Hepatitis C virus [14],9.5 nM
same,EC50,Hepatitis C virus [15],0.5 nM
same,EC50,Hepatitis C virus [16],0.27 nM
same,half-life,[17],5.6 h
same,Vd,[18],2.3 L/kg
same,EC50,Hepatitis C virus [19],17 nM
same,EC50,Hepatitis C virus [20],7.5 nM
same,EC90,Hepatitis C virus [20],44 nM
same,bioavailability,[21],36%
same,EC50,Hepatitis C virus [22],0.2 nM
same,Cmax,[23],360 ng/mL
same,Cmax,[24],3800 ng/mL
same,clearance,[25],13.8 mL/min/kg
same,EC50,Hepatitis C virus [26],3.05 nM
same,solubility thermodynamic,[27],39 µg/mL
same,EC50,Hepatitis C virus [28],6.1 nM
same,EC50,Hepatitis C virus [29],0.3 nM
same,EC50,Hepatitis C virus [30],0.33 nM
same,EC50,Hepatitis C virus [31],3.5 nM
same,concentration at 8 h,[32],210 ng/mL
same,EC50,Hepatitis C virus [33],0.4 nM
same,EC50,Hepatitis C virus [34],12 nM
same,Ratio EC50,Hepatitis C virus [35],0.6
same,EC50,Hepatitis C virus [36],2.5 nM
same,EC50,Hepatitis C virus [37],10 nM
same,EC90,Hepatitis C virus [37],61 nM
same,EC50,Hepatitis C virus [38],4 nM
same,half-life,[39],5.1 h
same,EC50,Hepatitis C virus [40],0.5 nM
